STAT1 act: activators of IFN-gamma induced STAT1 signaling; AID 932; activation (% of control), % at 5.5 µM; 2.6% of 200,000 active; NIH 3T3 STAT1-luciferase reporter, luminescence; 100% = IFN-gamma alone, no compound;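 active means activation above the screen-wide mean activation plus 3 SD, cut at about 130% in these data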
Pf gamet viab: kills late stage P. falciparum gametocytes; P. falciparum stage V gametocytes, ATP luminescence, 24 h; 0.065% of 150,000 active; inhibition, % at 10.9 µM;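 active means inhibition above the mean plus 3 SD of compounds within the control limits, set per campaign, cut at about 38% in these data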
STAT1 inh: STAT1 signaling inhibition; AID 920; inhibition, % at 5.5 µM; NIH 3T3 STAT1-luciferase reporter, IFN-gamma, luminescence; 0.35% of 200,000 active;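 active means inhibition above a set limit, the mean inhibition across all tested compounds plus 3 SD, cut at about 34% in these data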
APP 5'UTR act: APP 5'UTR luciferase reporter activation; SH-SY5Y APP 5'UTR luciferase reporter, luminescence; zero percent = DMSO vehicle wells; 1% of 190,000 active; AID 1276; activation, % at 2 µM;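 active means activation above a set limit, based on mean plus 3 SD of controls, cut at about 140% in these data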
NF-kB neuron act: compounds increasing NF-kB expression in human neuronal cells | fold change at 12.5 µM | NF-kB reporter expression; stronger effect = higher value | 1.6% of 190,000 active; in the data active means fold change above about 3.3
STAT3 activator: STAT3 signaling activation | U3A cells, IL-6 STAT3-luciferase reporter, luminescence; 100% = signal with IL-6 EC80 alone | activation (% of control), % at 5.6 µM | 0.91% of 190,000 active;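 active means activation above the screen-wide mean of compound activation plus 3 SD, cut at about 130% in these data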
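Material: STAT3-luciferase reporter U3A cells. Controls: IL-6-treated wells, 100% activation. Read-out: % activation versus median of IL-6-stimulated wells. Probe or stimulus: IL-6 stimulus at 33 ng/mL final. Timing: compound 1 h, then IL-6 6 h at 37 °C. Signal: reporter luminescence signal.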
Of the large screens only hits and unclear results are named; the others gave an inactive call. Shown are actives, neighbours in structure and some others; about 3.9% of the full set was active somewhere.

O=C(C[C@H]1C/C=C\CCCC(=O)OC[C@H]2CCCN2C1=O)NCCO	none (no result: STAT1 act, STAT1 inh, APP 5'UTR act, NF-kB neuron act, STAT3 activator)
Nc1ccc(-c2cnc3ccccc3n2)cc1	none (no result: STAT1 act, STAT1 inh, APP 5'UTR act, NF-kB neuron act, STAT3 activator)
CN=c1scc(-c2ccco2)n1/N=C/c1ccc(O)c(O)c1	NF-kB neuron act 3.8
CCOC(=O)c1nnsc1Nc1ccc(C)c(C)c1	none
O=C(CN1CCc2ccccc21)NC(=O)NCc1ccco1	STAT3 activator 135
Cc1ccc(C(=O)NC2CCCCCC2)cc1N1CCCC1=O	none
C/C(=N/OC(=O)C1CC1)c1cc(-c2ccc(Cl)cc2)no1	STAT1 act 136.2
Cc1cnc(NC(=O)c2cncc(Br)c2)s1	STAT1 act 136, APP 5'UTR act 181, NF-kB neuron act 4
O=C(O)c1ccc(N=NNc2cccc([N+](=O)[O-])c2)cc1	STAT1 act 143, NF-kB neuron act 4.1
C[C@H]1CCC(=O)N([C@H](CN=[N+]=[N-])Cc2ccccc2)CC1	none (no result: STAT1 act, STAT1 inh, APP 5'UTR act, NF-kB neuron act, STAT3 activator)
O=C(Nc1ccccc1)N1CCC(c2ccccc2)C1 (stereo not given)	STAT1 act 138.0 (no result: Pf gamet viab)
COCCSc1ccccc1C(=O)N1CCN(Cc2ccccc2)CC1	none
CN(C)NC(=O)C12CCC(C)(C(=O)O1)C2(C)C (stereo not given)	none (no result: Pf gamet viab)
N/C(=N\OC(=O)CSc1ccccc1)c1ccc([N+](=O)[O-])cc1	none
CCCCCCCCNC(=O)c1ccc(C)cc1	none
O=C(Nc1ccccn1)Nc1cccs1	STAT1 act 132
CCCCn1c(-c2ccccc2)cnc1SCC(=O)NCCc1ccc(OC)c(OC)c1	STAT1 act 134.1 (no result: Pf gamet viab, APP 5'UTR act)
Cc1ccsc1C(=O)N1CCC(N2CCC(C(=O)NCC3CCCO3)CC2)CC1 (stereo not given)	none
O=C(CSc1nc2ccccc2[nH]1)N1CCCCC1	STAT1 act 130.2
c1ccc(-c2nc(-c3ccco3)cs2)nc1	STAT1 act 130.5
COc1ccc(C2=NOC(CN3C(=O)c4ccccc4S3(=O)=O)C2)cc1 (stereo not given)	STAT1 act 147.5, APP 5'UTR act 137.2, NF-kB neuron act 5.48 (no result: Pf gamet viab)
N#Cc1c(Cl)nsc1NC(=O)c1ccccc1	STAT1 inh 55
CCOc1cc2[nH]c(=O)n(CCCC(=O)N(C)Cc3ccccc3)c(=O)c2cc1OCC	none
Cc1cc(C)n(-c2ncccc2[N+](=O)[O-])n1	none (no result: STAT1 act, STAT1 inh, APP 5'UTR act, NF-kB neuron act, STAT3 activator)
O=C(Nc1ccc2c(c1)OCO2)Nc1ccc2c(c1)OCO2	STAT1 act 141, APP 5'UTR act 136
CCN(CC)S(=O)(=O)c1cccc(-c2cn3cc(C)ccc3n2)c1	none (no result: Pf gamet viab)
CCN(Cc1ccccc1)C(=O)CSc1nc(C)cc(=O)[nH]1	none
CC(C)CC(=O)Nc1ccc(-c2nnn(CC(=O)NCc3ccco3)n2)cc1	STAT1 act 129.1
Cc1nnc(SCC(=O)c2cc(C)n(C3CC3)c2C)s1	STAT1 act 136 (no result: Pf gamet viab)
CCOC(=O)c1sc(Nc2ccccc2)nc1C	none
COc1ccccc1C(=O)Nc1nc(-c2ccc3c(c2)OCCO3)cs1	none (no result: Pf gamet viab)
Cc1ccc(C(=O)Nc2ccc3c(c2)OCCO3)o1	NF-kB neuron act 4.01
Cc1cnc(NC(=O)c2ccco2)s1	STAT1 act 139 (no result: Pf gamet viab)
CCCCN1C=CC(=C2C(=O)c3ccccc3C2=O)C=C1	STAT1 inh 94.5
CCc1cc2c(=O)n(-c3ccc(Br)cc3)cnc2s1	STAT1 act 137 (no result: Pf gamet viab)
Cc1ccn2c(NC3CCCCC3)c(-c3cccc(-c4cccc(Cl)c4)c3)nc2c1	none (no result: STAT1 act, STAT1 inh, APP 5'UTR act, NF-kB neuron act, STAT3 activator)
Cc1ccc(NC(=O)c2cc(-c3cccs3)on2)cc1	STAT1 act 130
COc1ccc(/C=C/C2=CCN(Cc3ccc(OC)cc3)CC2)cc1	STAT3 activator 133.5
Cc1cc(N=Cc2c(O)ccc3ccccc23)no1	STAT3 activator 135
NC(=O)NCC(c1ccccc1)C1CCCCC1 (stereo not given)	none (no result: STAT1 act, STAT1 inh, APP 5'UTR act, NF-kB neuron act, STAT3 activator)
CCOC(=O)c1c(NC(=O)CSc2c[nH]c3ccccc23)sc2c1CCCC2	STAT3 activator 135 (no result: Pf gamet viab)
CC(C)N=c1scc(-c2cccs2)n1/N=C/c1ccc(O)c(O)c1O	none
CNC(=O)c1c(C)nn(-c2ccc(F)c(Cl)c2)c1-c1cc(C)on1	none (no result: STAT1 act, STAT1 inh, APP 5'UTR act, NF-kB neuron act, STAT3 activator)
CCOC(=O)c1sc(NC(=O)c2cccs2)cc1C	STAT1 act 138, APP 5'UTR act 168, NF-kB neuron act 4 (no result: Pf gamet viab)
CCN1CCN(c2nc(N)c([N+](=O)[O-])c(Nc3ccc(C)c(C)c3)n2)CC1	none
Cc1cc(C(=O)N2CCCc3ccccc32)ccc1[N+](=O)[O-]	none (no result: STAT1 act, STAT1 inh, APP 5'UTR act, NF-kB neuron act, STAT3 activator)

Bioassay records as filed in PubChem.
